Results: ChEMBL document CHEMBL2311431, “Synthesis and biological evaluation of some 5-arylidene-2-(1,3-thiazol-2-ylimino)-1,3-thiazolidin-4-ones as dual anti-inflammatory/antimicrobial agents” (Bioorg Med Chem, 2013)
In brackets after ≈: the same amount, converted by molar mass.

Legend:
Aspergillus niger [1] = test: Fungicidal activity against Aspergillus niger ATCC 6275 after 72 hrs by serial subcultivation method; format: functional; details: ATCC 6275, 72 h
Escherichia coli [2] = test: Bactericidal activity against Escherichia coli ATCC 35210 after 72 hrs by serial subcultivation method; format: functional; details: ATCC 35210, 72 h
Micrococcus flavus [3] = test: Bactericidal activity against Micrococcus flavus ATCC 10240 after 72 hrs by serial subcultivation method; format: functional; details: ATCC 10240, 72 h
Penicillium ochrochloron [4] = test: Fungicidal activity against Penicillium ochrochloron ATCC 9112 after 72 hrs by serial subcultivation method; format: functional; details: ATCC 9112, 72 h
Talaromyces funiculosus [5] = test: Antifungal activity against Penicillium funiculosum ATCC 36839 after 72 hrs by serial dilution technique; format: functional; details: ATCC 36839, 72 h
Method in brief: (§1)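 Serial dilution in malt broth; compounds from 1 mg/ml stocks in 5% DMSO; 72 h at 28 °C. MIC is the lowest concentration with no visible growth under a binocular microscope. Run in duplicate, repeated three times.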

Micrococcus flavus [6] = test: Antibacterial activity against Micrococcus flavus ATCC 10240 after 24 hr by microdilution test; format: functional; details: ATCC 10240, 24 h
Method in brief: (§2)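 Broth microdilution in LB medium, about 1.0×10^4 cfu per well; compounds from 1 mg/ml stocks in 5% DMSO. Incubated 24 h. MIC is the lowest concentration with no visible growth under a binocular microscope. Run in duplicate, repeated three times.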

Trichoderma viride [7] = test: Antifungal activity against Trichoderma viride IAM 5061 after 72 hrs by serial dilution technique; format: functional; details: IAM 5061, 72 h; method in brief: as §1
Bacillus cereus [8] = test: Bactericidal activity against Bacillus cereus clinical isolate after 72 hrs by serial subcultivation method; format: functional
Aspergillus flavus [9] = test: Fungicidal activity against Aspergillus flavus ATCC 9643 after 72 hrs by serial subcultivation method; format: functional; details: ATCC 9643, 72 h
Mus musculus [10] = test: Acute toxicity in AKR mouse up to 0.5 mmol/kg, ip; format: organism-based; details: in vivo
Penicillium ochrochloron [11] = test: Antifungal activity against Penicillium ochrochloron ATCC 9112 after 72 hrs by serial dilution technique; format: functional; details: ATCC 9112, 72 h; method in brief: as §1
Escherichia coli [12] = test: Antibacterial activity against Escherichia coli ATCC 35210 after 24 hr by microdilution test; format: functional; details: ATCC 35210, 24 h; method in brief: as §2
Bacillus cereus [13] = test: Antibacterial activity against Bacillus cereus clinical isolate after 24 hr by microdilution test; format: functional; method in brief: as §2
Listeria monocytogenes [14] = test: Bactericidal activity against Listeria monocytogenes NCTC 7973 after 72 hrs by serial subcultivation method; format: functional; details: NCTC 7973, 72 h
Aspergillus flavus [15] = test: Antifungal activity against Aspergillus flavus ATCC 9643 after 72 hrs by serial dilution technique; format: functional; details: ATCC 9643, 72 h; method in brief: as §1
Aspergillus fumigatus [16] = test: Antifungal activity against Aspergillus fumigatus after 72 hrs by serial dilution technique; format: functional; method in brief: as §1
Aspergillus niger [17] = test: Antifungal activity against Aspergillus niger ATCC 6275 after 72 hrs by serial dilution technique; format: functional; details: ATCC 6275, 72 h; method in brief: as §1
Aspergillus fumigatus [18] = test: Fungicidal activity against Aspergillus fumigatus after 72 hrs by serial subcultivation method; format: functional
Pseudomonas aeruginosa [19] = test: Antibacterial activity against Pseudomonas aeruginosa ATCC 27853 after 24 hr by microdilution test; format: functional; details: ATCC 27853, 24 h; method in brief: as §2
Trichoderma viride [20] = test: Fungicidal activity against Trichoderma viride IAM 5061 after 72 hrs by serial subcultivation method; format: functional; details: IAM 5061, 72 h
Pseudomonas aeruginosa [21] = test: Bactericidal activity against Pseudomonas aeruginosa ATCC 27853 after 72 hrs by serial subcultivation method; format: functional; details: ATCC 27853, 72 h
Listeria monocytogenes [22] = test: Antibacterial activity against Listeria monocytogenes NCTC 7973 after 24 hr by microdilution test; format: functional; details: NCTC 7973, 24 h; method in brief: as §2
Mus musculus [23] = test: Antiinflammatory activity in AKR mouse assessed as inhibition of carrageenan-induced paw edema at 0.01 mmol/kg, ip measured after 3.5 hrs of carrageenan-challenge; format: functional
Method in brief: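 AKR mice of both sexes (pregnant females excluded), 6-10 per group, fasted during the experiment. Edema induced by intradermal 0.05 mL of 2% carrageenin into the right hind paw. Compound given at 0.01 mmol/kg ip, suspended in water with Tween-80, at the same time as carrageenin.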

Talaromyces funiculosus [24] = test: Fungicidal activity against Penicillium funiculosum ATCC 36839 after 72 hrs by serial subcultivation method; format: functional; details: ATCC 36839, 72 h
Staphylococcus aureus [25] = test: Antibacterial activity against Staphylococcus aureus ATCC 6538 after 24 hr by microdilution test; format: functional; details: ATCC 6538, 24 h; method in brief: as §2
Staphylococcus aureus [26] = test: Bactericidal activity against Staphylococcus aureus ATCC 6538 after 72 hrs by serial subcultivation method; format: functional; details: ATCC 6538, 72 h
[27] = molecular target: T1, Prostaglandin G/H synthase 1 (Ovis aries) (UniProt P05979); test: Inhibition of ovine COX1 assessed as inhibition of PGF2a production by enzyme immunoassay; design: concentration or dose not given beside the values; details: concentration not given here
T1 sequence (whole entry): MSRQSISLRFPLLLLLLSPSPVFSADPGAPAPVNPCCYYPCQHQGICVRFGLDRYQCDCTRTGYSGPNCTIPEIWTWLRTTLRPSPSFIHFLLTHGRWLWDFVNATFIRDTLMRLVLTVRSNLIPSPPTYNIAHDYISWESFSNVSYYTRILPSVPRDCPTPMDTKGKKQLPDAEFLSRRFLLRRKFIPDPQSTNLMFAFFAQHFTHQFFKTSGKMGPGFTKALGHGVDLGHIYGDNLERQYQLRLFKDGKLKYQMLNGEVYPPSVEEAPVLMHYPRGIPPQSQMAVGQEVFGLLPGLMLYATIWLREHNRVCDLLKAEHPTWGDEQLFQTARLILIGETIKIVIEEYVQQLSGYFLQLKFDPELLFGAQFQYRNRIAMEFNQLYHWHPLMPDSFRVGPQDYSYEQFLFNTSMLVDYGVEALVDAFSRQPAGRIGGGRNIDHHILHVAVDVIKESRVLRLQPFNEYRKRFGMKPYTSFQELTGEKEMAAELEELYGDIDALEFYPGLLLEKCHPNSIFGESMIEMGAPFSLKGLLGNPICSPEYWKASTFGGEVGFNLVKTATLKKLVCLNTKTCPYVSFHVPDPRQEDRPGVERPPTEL
Method in brief: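 Ovine COX-1 from a commercial screening kit, tested with 0.1 µM arachidonic acid, which is below the saturating level. COX-derived PGH2 is reduced by SnCl2 to PGF2a, quantified by enzyme immunoassay with a broad prostaglandin antibody. At least triplicate.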

[28] = Inhibition of soybean lipoxygenase assessed as inhibition of sodium linolate conversion to 13-hydroperoxylinoleic acid after 4 mins by spectrophotometry; design: species or system Glycine max; details: read-out: IC50

| Compound | MFC (Aspergillus niger [1]) | MBC (Escherichia coli [2]) | MBC (Micrococcus flavus [3]) | MFC (Penicillium ochrochloron [4]) | MIC (Talaromyces funiculosus [5]) | MIC (Micrococcus flavus [6]) | MIC (Trichoderma viride [7]) | MBC (Bacillus cereus [8]) | MFC (Aspergillus flavus [9]) | Activity (Mus musculus [10]) | MIC (Penicillium ochrochloron [11]) | MIC (Escherichia coli [12]) | MIC (Bacillus cereus [13]) | MBC (Listeria monocytogenes [14]) | MIC (Aspergillus flavus [15]) | MIC (Aspergillus fumigatus [16]) | MIC (Aspergillus niger [17]) | MFC (Aspergillus fumigatus [18]) | MIC (Pseudomonas aeruginosa [19]) | MFC (Trichoderma viride [20]) | other results |
| --- | --- | --- | --- | --- | --- | --- | --- | --- | --- | --- | --- | --- | --- | --- | --- | --- | --- | --- | --- | --- | --- |
| O=C1N/C(=N\c2nc(-c3ccccc3)cs2)S/C1=C\c1ccc(Cl)cc1 | 27.3 µM (≈ 10.9 µg/mL) | 50 µM (≈ 19.9 µg/mL) | 25 µM (≈ 9.95 µg/mL) | 27.3 µM (≈ 10.9 µg/mL) | 20.5 µM (≈ 8.16 µg/mL) | 25 µM (≈ 9.95 µg/mL) | 13.7 µM (≈ 5.45 µg/mL) | 50 µM (≈ 19.9 µg/mL) | 27.3 µM (≈ 10.9 µg/mL) | Non-toxic | 13.7 µM (≈ 5.45 µg/mL) | 50 µM (≈ 19.9 µg/mL) | 25 µM (≈ 9.95 µg/mL) | 100 µM (≈ 39.8 µg/mL) | 13.7 µM (≈ 5.45 µg/mL) | 13.7 µM (≈ 5.45 µg/mL) | 13.7 µM (≈ 5.45 µg/mL) | 27.3 µM (≈ 10.9 µg/mL) | 50 µM (≈ 19.9 µg/mL) | 27.3 µM (≈ 10.9 µg/mL) | MBC (Pseudomonas aeruginosa [21]): 100 µM (≈ 39.8 µg/mL); MIC (Listeria monocytogenes [22]): 50 µM (≈ 19.9 µg/mL); inhibition in vivo at 10 µmol/kg (Mus musculus [23]): 27.3%; MFC (Talaromyces funiculosus [24]): 27.3 µM (≈ 10.9 µg/mL); MIC (Staphylococcus aureus [25]): 50 µM (≈ 19.9 µg/mL); MBC (Staphylococcus aureus [26]): 100 µM (≈ 39.8 µg/mL); inhibition [27]: 78%; IC50 [28]: 54 µM |
| Cc1csc(/N=C2\NC(=O)/C(=C/c3ccc(Cl)cc3)S2)n1 | 15.2 µM (≈ 5.1 µg/mL) | 240 µM (≈ 80.6 µg/mL) | 60 µM (≈ 20.2 µg/mL) | 15.2 µM (≈ 5.1 µg/mL) | 7.6 µM (≈ 2.55 µg/mL) | 30 µM (≈ 10.1 µg/mL) | 7.6 µM (≈ 2.55 µg/mL) | 30 µM (≈ 10.1 µg/mL) | 15.2 µM (≈ 5.1 µg/mL) | Non-toxic | 7.6 µM (≈ 2.55 µg/mL) | 120 µM (≈ 40.3 µg/mL) | 30 µM (≈ 10.1 µg/mL) | 60 µM (≈ 20.2 µg/mL) | 15.2 µM (≈ 5.1 µg/mL) | 15.2 µM (≈ 5.1 µg/mL) | 15.2 µM (≈ 5.1 µg/mL) | 15.2 µM (≈ 5.1 µg/mL) | 30 µM (≈ 10.1 µg/mL) | 15.2 µM (≈ 5.1 µg/mL) | MBC (Pseudomonas aeruginosa [21]): 120 µM (≈ 40.3 µg/mL); MIC (Listeria monocytogenes [22]): 30 µM (≈ 10.1 µg/mL); inhibition in vivo at 10 µmol/kg (Mus musculus [23]): 42%; MFC (Talaromyces funiculosus [24]): 15.2 µM (≈ 5.1 µg/mL); MIC (Staphylococcus aureus [25]): 120 µM (≈ 40.3 µg/mL); MBC (Staphylococcus aureus [26]): 240 µM (≈ 80.6 µg/mL); inhibition [27]: 74%; IC50 [28]: 76 µM |
| Cc1cnc(/N=C2\NC(=O)/C(=C/c3ccc([N+](=O)[O-])cc3)S2)s1 | 31.5 µM (≈ 10.9 µg/mL) | 232 µM (≈ 80.4 µg/mL) | 29 µM (≈ 10 µg/mL) | 31.5 µM (≈ 10.9 µg/mL) | 15.8 µM (≈ 5.47 µg/mL) | 29 µM (≈ 10 µg/mL) | 15.8 µM (≈ 5.47 µg/mL) | 29 µM (≈ 10 µg/mL) | 31.5 µM (≈ 10.9 µg/mL) | Non-toxic | 15.8 µM (≈ 5.47 µg/mL) | 116 µM (≈ 40.2 µg/mL) | 29 µM (≈ 10 µg/mL) | 29 µM (≈ 10 µg/mL) | 15.8 µM (≈ 5.47 µg/mL) | 15.8 µM (≈ 5.47 µg/mL) | 15.8 µM (≈ 5.47 µg/mL) | 31.5 µM (≈ 10.9 µg/mL) | 29 µM (≈ 10 µg/mL) | 31.5 µM (≈ 10.9 µg/mL) | MBC (Pseudomonas aeruginosa [21]): 116 µM (≈ 40.2 µg/mL); MIC (Listeria monocytogenes [22]): 29 µM (≈ 10 µg/mL); inhibition in vivo at 10 µmol/kg (Mus musculus [23]): 55.4%; MFC (Talaromyces funiculosus [24]): 31.5 µM (≈ 10.9 µg/mL); MIC (Staphylococcus aureus [25]): 116 µM (≈ 40.2 µg/mL); MBC (Staphylococcus aureus [26]): 232 µM (≈ 80.4 µg/mL); inhibition [27]: 68%; IC50 [28]: 79 µM |
